Peptide text beside a SMILES is read from it. * marks the point of attachment. Hydrocinnamoyl = O=C(CCc1ccccc1)*; Myristoyl = CCCCCCCCCCCCCC(=O)*; pNA = O=[N+]([O-])c1ccc(N*)cc1; Undecanoyl = CCCCCCCCCCC(=O)*; Morpholide = C1CN(*)CCO1; Cbz = O=C(OCc1ccccc1)*; NHBn = c1ccc(CN*)cc1; NHOH = ON*
organism: Rattus norvegicus; assay: Inhibition of rat recombinant Rab geranylgeranyltransferase at 100 uM in presence of canine Rab7 and rat REP1 NBD-FPP based continuous fluorimetric assay
Method in brief: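 Continuous fluorometric assay in 96/384-well format: 3 μM Rab7, 3 μM REP1, 9 μM NBD-FPP and 400 nM RabGGTase, with or without inhibitor. […] IC50 was calculated from three independent measurements.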

Compound | inhibition
O=C(CNC(=O)[C@H](Cc1ccc(O)cc1)NC(=O)c1ccc(F)cc1)N[C@@H](Cc1ccc(O)cc1)C(=O)NCc1ccccc1 | 60%
CC(C)[C@H](NC(=O)c1coc(-c2ccccc2)n1)C(=O)NCC(=O)N[C@@H](Cc1c[nH]cn1)C(=O)Nc1ccc(F)cc1F | 55%
O=C(N[C@@H](Cc1ccc(O)cc1)C(=O)N[C@@H](Cc1ccc(O)cc1)C(=O)N[C@@H](Cc1ccc(O)cc1)C(=O)NCc1ccccc1)c1ccc(F)cc1F | 70%
O=C(CNC(=O)[C@H](Cc1c[nH]cn1)NC(=O)c1coc(-c2ccccc2)n1)N[C@@H](Cc1c[nH]c2ccccc12)C(=O)O | 69%
CCCCCCCCCCCCCCCCNC(=O)[C@H](CC1CCCC1)NC(=O)[C@H](CCC(N)=O)NC(=O)[C@@H](NC(=O)CCC(O)CBr)[C@@H](C)O (stereo not given in full) | 75%
O=C(CNC(=O)c1csc(-c2ccccc2)n1)N[C@@H](Cc1ccccc1)C(=O)N[C@@H](Cc1c[nH]cn1)C(=O)O | 70%
O=C(CCc1ccc(F)cc1)N[C@@H](Cc1ccc(O)cc1)C(=O)NCC(=O)N[C@@H](Cc1ccc(O)cc1)C(=O)Nc1ccccc1 | 99%
NC(=O)CC[C@H](NC(=O)[C@H](Cc1ccccc1)NC(=O)[C@H](CO)NC(=O)CCc1ccccc1)C(=O)O (Hydrocinnamoyl-Ser-Phe-Gln-OH) | 102%
CC[C@H](C)[C@H](NC(=O)c1ccc(-c2ccccc2)cc1)C(=O)N[C@@H](C(=O)N[C@@H](CCC(N)=O)C(=O)OC)C(C)C | 94%
CCCCCCCCCCCCCC(=O)OC[C@H](NC(=O)[C@H](Cc1ccccc1)NC(=O)[C@H](CCCCNC(=O)c1csc(-c2cccnc2)n1)NC(=O)c1csc(-c2cccnc2)n1)C(=O)O | 67%
C[C@H](NC(=O)[C@@H](NC(=O)c1ccc(-c2ccccc2)cc1)[C@@H](C)O)C(=O)N[C@@H](CCC(N)=O)C(=O)Nc1nccs1 | 108%
NCCCC[C@H](NC(=O)c1coc(-c2ccccc2)n1)C(=O)NCC(=O)N[C@@H](Cc1ccc(O)cc1)C(=O)O | 100%
C[C@@H](O)[C@H](NC(=O)/C=C/c1ccccc1)C(=O)N[C@@H](Cc1ccccc1)C(=O)N[C@@H](CCC(N)=O)C(=O)O | 83%
C=CCCCOC(=O)[C@H](CCC(N)=O)NC(=O)[C@H](C)NC(=O)[C@@H](NC(=O)c1ccc(-c2ccccc2)cc1)[C@@H](C)O | 89%
O=C(/C=C/c1ccc(F)cc1)N[C@@H](CO)C(=O)N[C@@H](Cc1ccccc1)C(=O)N[C@@H](CO)C(=O)Nc1ccccc1 | 73%
C[C@@H](O)[C@H](NC(=O)C(Br)C(Br)c1ccccc1)C(=O)N[C@@H](Cc1ccccc1)C(=O)N[C@@H](CCC(N)=O)C(=O)OCCCl (stereo not given in full) | 64%
O=C(CCc1ccccc1)N[C@@H](CO)C(=O)N[C@@H](Cc1ccccc1)C(=O)N[C@@H](CO)C(=O)NCc1ccccc1 (Hydrocinnamoyl-Ser-Phe-Ser-NHBn) | 95%
O=C(CNC(=O)[C@H](Cc1ccccc1)NC(=O)c1csc(-c2cccs2)n1)N[C@@H](CO)C(=O)Nc1nccs1 | 124%
COC(=O)[C@H](CO)NC(=O)[C@H](Cc1ccccc1)NC(=O)[C@H](CO)NC(=O)/C=C/c1ccc(F)cc1 | 98%
CCC/C=C/c1cccc(/C=C/C(=O)N[C@H](Cc2cnc[nH]2)C(=O)N[C@@H](Cc2ccc(O)cc2)C(=O)N[C@@H](Cc2ccccc2)C(=O)O)c1 | 59%

Compound | inhibition
CC[C@H](C)[C@H](NC(=O)c1ccc(-c2ccccc2)cc1)C(=O)N[C@@H](C(=O)N[C@@H](CCC(N)=O)C(=O)OCCCl)C(C)C | 89%
CC[C@H](C)[C@H](NC(=O)CCc1ccc(F)cc1)C(=O)N[C@@H](C)C(=O)N[C@@H](CCC(N)=O)C(=O)Nc1cccc(Br)n1 | 92%
COC(=O)[C@H](CC(C)C)NC(=O)[C@H](COC(C)(C)C)NC(=O)[C@H](Cc1ccccc1)NC(=O)CCc1ccccc1 | 81%
C[C@H](NC(=O)/C=C/c1ccc(F)cc1)C(=O)NCC(=O)N[C@@H](Cc1ccc(O)cc1)C(=O)NC1CCCCC1 | 11%
O=C(CNC(=O)[C@@H]1CCCN1C(=O)/C=C/c1ccccc1)N[C@@H](Cc1ccccc1)C(=O)O | 71%
O=C(/C=C/c1ccccc1)N[C@@H](Cc1ccccc1)C(=O)N[C@@H](Cc1ccccc1)C(=O)N[C@@H](Cc1ccc(O)cc1)C(=O)NC1CCCCC1 | 71%
O=C(CCc1ccccc1)N[C@@H](CO)C(=O)NCC(=O)N[C@@H](CO)C(=O)NCc1ccccc1 (Hydrocinnamoyl-Ser-Gly-Ser-NHBn) | 90%
C=CCCCCCCCCCOC(=O)[C@H](CO)NC(=O)CNC(=O)[C@H](CO)NC(=O)/C=C/c1ccc(F)cc1 | 57%
NC(=O)CC[C@H](NC(=O)[C@H](Cc1ccccc1)NC(=O)CNC(=O)CCc1ccccc1)C(=O)Nc1ccc(F)cc1F | 93%
O=C(CNC(=O)[C@H](Cc1ccc(O)cc1)NC(=O)c1coc(-c2ccccc2)n1)N[C@@H](Cc1ccccc1)C(=O)O | 65%
CC(C)C[C@H](NC(=O)[C@H](CO)NC(=O)[C@H](Cc1ccccc1)NC(=O)CCc1ccccc1)C(N)=O | 100%
O=C(CCc1ccccc1)N[C@@H](CO)C(=O)N[C@@H](Cc1ccccc1)C(=O)N[C@@H](CO)C(=O)Nc1ccc(F)cc1F | 96%
CC[C@H](C)[C@H](NC(=O)c1ccc(-c2ccccc2)cc1)C(=O)N[C@@H](C(=O)N[C@@H](CCC(N)=O)C(=O)N(C)OC)C(C)C | 109%
C=CCOC(=O)[C@H](Cc1cn(C(c2ccccc2)(c2ccccc2)c2ccccc2)cn1)NC(=O)[C@H](Cc1ccccc1)NC(=O)CNC(=O)c1coc(-c2ccccc2)n1 | 55%
NC(=O)CC[C@H](NC(=O)[C@H](Cc1ccccc1)NC(=O)[C@H](CO)NC(=O)CCc1ccccc1)C(=O)Nc1ccc([N+](=O)[O-])cc1 (Hydrocinnamoyl-Ser-Phe-Gln-pNA) | 93%
CC(=O)Nc1cc(C(=O)N2CCC[C@H]2C(=O)N[C@@H](C(=O)N[C@@H](CCC(=O)O)C(=O)O)C(C)C)ccc1[N+](=O)[O-] | 95%
O=C(CNC(=O)C1CCCN1C(=O)/C=C/c1ccccc1)NC(Cc1ccccc1)C(=O)NCc1ccc(F)cc1F (stereo not given) | 54%
C=CCCCCCCCCCOC(=O)[C@H](CCC(N)=O)NC(=O)[C@H](Cc1ccccc1)NC(=O)[C@H](CO)NC(=O)CCc1ccccc1 | 120%
CC[C@H](C)[C@H](NC(=O)/C=C/c1ccc(F)cc1)C(=O)N[C@@H](C)C(=O)N[C@@H](CCC(N)=O)C(=O)OC | 83%
CC(C)C[C@H](NC(=O)[C@H](COC(C)(C)C)NC(=O)[C@H](Cc1ccccc1)NC(=O)CCc1ccccc1)C(=O)O | 88%

Now from value to compound:

inhibition | Compound
75% | CCCCCCCCCCCOc1ccc(C(=O)N[C@@H](Cc2c[nH]cn2)C(=O)N[C@@H](Cc2ccc(O)cc2)C(=O)N[C@@H](Cc2ccccc2)C(=O)O)cc1
81% | CCCCCCCCCCC(=O)N[C@@H](Cc1c[nH]cn1)C(=O)N[C@@H](Cc1c[nH]cn1)C(=O)N[C@@H](CO)C(N)=O (Undecanoyl-His-His-Ser-NH2)
95% | CCCCCCCCCCCCCC(=O)N[C@@H](Cc1ccc(O)cc1)C(=O)N[C@@H](Cc1ccc(O)cc1)C(=O)N[C@@H](Cc1ccc(O)cc1)C(=O)N1CCOCC1 (Myristoyl-Tyr-Tyr-Tyr-Morpholide)
74% | CCCCCCCCCCCOc1ccc(C(=O)N[C@@H](Cc2c[nH]cn2)C(=O)N[C@@H](Cc2ccc(O)cc2)C(=O)N[C@@H](Cc2ccccc2)C(=O)OCCN)cc1
89% | NC(=O)[C@H](Cc1ccc(O)cc1)NC(=O)CNC(=O)[C@H](Cc1c[nH]cn1)NC(=O)OCc1ccccc1 (Cbz-His-Gly-Tyr-NH2)
34% | CCCCCCCCCCC(=O)N[C@@H](Cc1c[nH]cn1)C(=O)N[C@@H](Cc1ccccc1)C(=O)N[C@@H](Cc1ccc(O)cc1)C(=O)Nc1ccccc1N
15% | O=C(N[C@@H](Cc1c[nH]cn1)C(=O)N[C@@H](Cc1ccc(O)cc1)C(=O)N[C@@H](Cc1ccccc1)C(=O)O)OCc1ccccc1OCc1ccccc1
88% | CCCCCCCCCCC(=O)N[C@@H](Cc1ccc(O)cc1)C(=O)N[C@@H](Cc1c[nH]cn1)C(=O)N[C@@H](Cc1ccc(O)cc1)C(=O)NO (Undecanoyl-Tyr-His-Tyr-{NHOH})
65% | CCCCCCCCCCCOc1ccc(C(=O)N[C@@H](Cc2c[nH]cn2)C(=O)N[C@@H](Cc2ccc(O)cc2)C(=O)N[C@@H](Cc2ccccc2)C(=O)N(C)OC)cc1
87% | C=CCCCCCCCCCOC(=O)[C@H](CO)NC(=O)[C@H](Cc1ccccc1)NC(=O)[C@H](CO)NC(=O)/C=C/c1ccc(F)cc1
54% | CCCCCCCCCCCC(=O)N[C@@H](Cc1ccc(O)cc1)C(=O)N[C@@H](Cc1c[nH]cn1)C(=O)N[C@@H](Cc1c[nH]cn1)C(=O)N(C)CCc1ccccn1
87% | CCCCCCCCCCC(=O)N[C@@H](Cc1ccc(O)cc1)C(=O)N[C@@H](Cc1c[nH]cn1)C(=O)N[C@@H](Cc1c[nH]cn1)C(=O)Nc1ccccc1N
78% | CN(CCc1ccccn1)C(=O)[C@H](Cc1ccc(O)cc1)NC(=O)CCNC(=O)[C@H](Cc1c[nH]cn1)NC(=O)OCc1ccccc1
83% | CCCCCCCCCCC(=O)N[C@@H](Cc1ccc(O)cc1)C(=O)N[C@@H](Cc1c[nH]cn1)C(=O)N[C@@H](Cc1ccc(O)cc1)C(N)=O (Undecanoyl-Tyr-His-Tyr-NH2)
84% | CON(C)C(=O)[C@H](Cc1ccc(O)cc1)NC(=O)CNC(=O)[C@H](Cc1ccc(O)cc1)NC(=O)c1ccc(F)cc1
74% | CCCCCCCCCCOc1ccc(C(=O)N[C@@H](Cc2c[nH]cn2)C(=O)N[C@@H](Cc2c[nH]cn2)C(=O)N[C@@H](CO)C(=O)O)cc1
79% | CCCCCCCCCCC(=O)N[C@@H](Cc1ccc(O)cc1)C(=O)N[C@@H](Cc1c[nH]cn1)C(=O)N[C@@H](Cc1ccc(O)cc1)C(=O)NOC(C)(C)C
93% | COC(=O)[C@H](Cc1ccc(O)cc1)NC(=O)CNC(=O)[C@H](Cc1ccc(O)cc1)NC(=O)c1ccc(F)cc1
37% | CCCCCCCCCCCOc1ccc(C(=O)N[C@@H](Cc2c[nH]cn2)C(=O)N[C@@H](Cc2c[nH]cn2)C(=O)N[C@@H](Cc2c[nH]cn2)C(=O)NCC(O)CO)cc1 (stereo not given in full)
72% | CCCCCCCCCCCOc1ccc(C(=O)N[C@@H](Cc2ccc(O)cc2)C(=O)N[C@@H](Cc2ccc(O)cc2)C(=O)N[C@@H](Cc2ccc(O)cc2)C(=O)Nc2ccccn2)cc1
